Source: PMC5013402 (BMJ Open Diabetes Research & Care, 2016)
Like-named read-outs stand apart in the source and are kept apart here. Marks after values point to notes of the source that are not given here.

What was measured:
[1] = assay type: in vivo, human (patients with type 1 or type 2 diabetes); details: serum, mean (SD), n=19
Method in brief: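 Patients arrived fasting, with the morning prandial dose withheld; basal insulin or oral agents were taken as usual. Each inhaled their current individualized dose (range 15–90 units), then drank a standardized 540 kcal/67.5 g carbohydrate liquid meal. Serum was sampled at −30, 0, 5, 10, 15, 20, 30, 45, 60, 90, 120, 180 and 240 min. The challenge was repeated ≥15 to ≤45 days after symptom resolution, each patient serving as own control. Descriptive statistics.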

[2] = cited from earlier work; for Terminal clearance half-life from the lung: delivered as Technosphere inhaled insulin
[3] = after subcutaneous injection; cited from earlier work

Compound | Terminal clearance half-life from the lung [2] [h] | Duration of action [3] [h] | Time to maximum concentration [3] [min] | further results
O=C(O)/C=C/C(=O)NCCCC[C@@H]1NC(=O)[C@H](CCCCNC(=O)/C=C/C(=O)O)NC1=O [FDKP, fumaryl diketopiperazine] | ~1 |  |  | FDKP tmax ([1]; during URTI): 15.8 (26.2)† min; FDKP t½ ([1]; during URTI): 163.2 (35.5)† min; FDKP tmax ([1]; post-URTI): 15.5 (14.8)† min; FDKP t½ ([1]; post-URTI): 174.8 (79.0)† min; Excretion ([2]; after inhalation of Technosphere inhaled insulin): excreted unchanged in the urine
insulin aspart |  | 3 to 5 | 50 to 120 | 
insulin lispro |  | 3 to 5 | 50 to 120 | 
insulin: recombinant human insulin delivered as Technosphere inhaled insulin | ~1 |  |  | 
regular human insulin: regular human insulin given by subcutaneous injection |  | 5 to 8 | 80 to 120 | 
